Runt-SMMHC FRET: blocks binding of human RUNX1 Runt domain to CBFb-SMMHC; Q01196+Q13951; Cerulean-Runt/Venus-CBFb-SMMHC FRET ratio 530/480, 1 h; inhibition, % at 20 µM; actives 0.74% (n = 220,000); AID 1434;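 active means mean inhibition across duplicate retests at 20 µM reaching about 50%, limit read from the data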;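 further: 0% = DMSO wells and 100% = wells with excess untagged CBFb-SMMHC; inhibitors lower the FRET ratio by blocking Runt binding to CBFb-SMMHC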
Target sequence (Q01196 whole entry, looked up, the tested form may be a part): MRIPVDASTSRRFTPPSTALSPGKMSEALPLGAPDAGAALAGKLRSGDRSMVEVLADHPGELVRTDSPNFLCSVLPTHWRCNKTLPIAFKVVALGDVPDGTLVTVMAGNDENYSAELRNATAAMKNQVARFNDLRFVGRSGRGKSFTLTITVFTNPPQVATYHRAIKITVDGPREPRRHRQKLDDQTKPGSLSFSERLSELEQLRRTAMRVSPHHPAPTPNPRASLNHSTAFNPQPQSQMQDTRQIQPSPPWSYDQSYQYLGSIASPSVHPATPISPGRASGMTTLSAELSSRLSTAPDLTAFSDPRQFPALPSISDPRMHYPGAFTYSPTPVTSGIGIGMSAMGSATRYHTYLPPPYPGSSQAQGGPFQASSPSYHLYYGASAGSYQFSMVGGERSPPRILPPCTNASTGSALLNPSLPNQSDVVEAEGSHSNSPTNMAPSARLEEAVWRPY
Target sequence (Q13951 whole entry, looked up, the tested form may be a part): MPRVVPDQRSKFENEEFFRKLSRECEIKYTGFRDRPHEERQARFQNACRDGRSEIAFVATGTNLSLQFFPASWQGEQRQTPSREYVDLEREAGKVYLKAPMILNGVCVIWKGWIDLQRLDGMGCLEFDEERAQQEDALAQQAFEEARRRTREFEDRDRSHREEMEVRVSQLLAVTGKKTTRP
Runt-CBFb FRET: blocks binding of human RUNX1 Runt domain to CBFb; actives 0.46% (n = 220,000); Cerulean-Runt/Venus-CBFb FRET ratio 530/480, 1 h; Q01196+Q13951; AID 1496; inhibition, % at 20 µM;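 active means inhibition over about 50% at 20 µM in the single-dose screen, limit read from the data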;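 further: 0% = DMSO wells and 100% = excess unlabeled CBFb competitor control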
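Reagent – Venus-CBFb binding partner, 100 nM · Assay system – Cerulean-tagged RUNX1 Runt domain (FRET donor) fusion protein · Input – 100 nM per protein · Incubation – two 1 h room-temperature incubations shielded from light · Measured by – FRET fluorescence · Medium – Tris buffer pH 7.5 with salts and BSA · Benchmarks – unlabeled CBFb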
CaV13 FRET inh: Disruptors of the CACNA1D IQ motif to Ca2+-dependent inactivation inhibitor domain association, primary screening, Förster resonance energy transfer in intact living …; HEK cells, CFP/YFP FRET ICDI-IQ, plate reader, 10 min; percent FRET-ratio fall versus neutral wells; inhibition, % at 12.3 µM; actives 0.098% (n = 340,000); AID 743397;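 active means mean replicate inhibition of at least 30% and at least 1% of replicates passing that level; inconclusive means only one of the two criteria is met; inactive means neither criterion is met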;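 further: 0% = median of the neutral control wells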
RanGTP-Imp inh: disruptors of Ran-importin-beta complex formation – biochemical, FRET, CFP-Ran, YFP-importin-beta, homogeneous, primary screen; cell-free CFP-Ran/YFP-importin-beta FRET ratio; inhibition, % (no concentration beside the values); actives 1.1% (n = 300,000); AID 2216;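 active means more than half of the replicate wells show a fall in the fluorescence ratio signal beyond about 16%, limit read from the data, passing the limit was not always enough; inconclusive means exactly half of the replicate wells pass the set limit; inactive means fewer than half of replicates pass the limit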;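 further: 0% = DMSO wells and 100% = Ran loaded with GDP instead of GTP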
Hck-Nef inh: human Hck-Nef kinase inhibition. P08631. Recombinant Hck-YEEI plus Nef, Z-Lyte FRET kinase assay. inhibition, % at 20 µM. actives 0.68% (n = 220,000);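 active means Hck-Nef kinase inhibition above about 50%, limit read from the data; inactive means inhibition below that limit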;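 further: 0% = DMSO with Hck plus Nef and 100% = Hck alone without Nef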
Hck Nef conf: Hck-Nef kinase inhibition, confirmation; shares compounds with Hck-Nef inh; Recombinant Hck-YEEI:Nef, Z-Lyte FRET kinase assay; calls only at 10 µM; actives 28% (n = 1,300); AID 463188;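 active means average inhibition of at least 50%, with Z-scores no higher than 3 in both the phospho-tyrosine peptide and fluorescence counterscreens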
An asterisk follows results filed as active; i = inactive; ? = inconclusive; nt = no result given; + = active, no number. Only some compounds are listed: those with a hit (about 1.5% of all), similar ones and a draw of the others.

SMILES	Runt-SMMHC FRET	Runt-CBFb FRET	CaV13 FRET inh	RanGTP-Imp inh	Hck-Nef inh	Hck Nef conf
N#Cc1c(NCCCO)nc(-c2ccco2)c2c1CCCC2	-10.7	-0.1	0.4	7.7	140.5*	nt
N#CC1=C(N)Oc2cc(N)ccc2C1C1CCCCC1 (stereo unspecified)	81.6*	50.5*	-3.2	96.6*	50.7*	i
COc1ccc(/C=N/n2c(C)nc3c([nH]c4ccccc43)c2=O)cc1CN1CCCC(C)(C)C1	0.0	-6.7	-16.4	-3.5	55.6*	i
Cc1ccc2nc(N3CCN(CCO)CC3)nc(-c3ccccc3)c2c1	nt	nt	-4.1	?	nt	nt
O=C(NN1C(=O)/C(=C/C=C/c2ccco2)SC1=S)c1ccncc1	-2.6	36.8	-3.8	-4.0	90.4*	i
COc1ccc(Br)cc1C(=O)NC(=S)Nc1ccc(Cl)c(C(=O)O)c1	-5.6	1.3	-0.7	-1.4	19.1	nt
CCOC(=O)C(=O)NNc1ccccc1OC	-0.9	-1.3	-4.9	-2.1	17.8	nt
Cc1cccc(-n2c(C)cc(/C=C3/C(=N)N4C(c5ccccc5)=CSC4=NC3=O)c2C)c1	-3.6	-169.9	-14.8	4.4	3.0	nt
COc1ccc2nc(C)cc(SCC(=O)Nc3c(C)cccc3C)c2c1	-5.5	-0.2	nt	1.1	78.4*	i
CCOC(=O)C1=NOC(C(=O)NN(C)c2ncc(C(F)(F)F)cc2Cl)C1 (stereo unspecified)	1.3	-0.7	-5.3	-0.7	60.4*	i
CC(C)C(C(=O)O)N1C(=O)/C(=C/C=C/c2ccco2)SC1=S (stereo unspecified)	11.7	24.5	nt	-4.5	83.1*	i
O=c1c(-c2nc3ccccc3s2)cccn1Cc1ccccc1	32.5	11.7	-4.4	9.1	8.0	nt
Cc1cc(C)c2c(N)c(C(=O)N/N=C/c3cccnc3)sc2n1	2.1	2.8	-0.5	7.5	72.8*	i
Nc1nc2ncc(CNc3ccc(C(=O)N[C@@H](CCC(=O)O)C(=O)O)cc3)nc2c(=O)[nH]1	nt	nt	nt	3.5	nt	nt
O=C(COC(=O)CCc1c[nH]c2ccccc12)NCc1ccccc1	6.1	-1.3	-5.1	-1.4	-2.1	nt
C=CC[C@@H](CC(=O)N[C@H](CO)Cc1ccccc1)C(=O)NC[C@@H](OC(=O)[C@@H](CC=C)Cc1ccc(F)cc1)c1ccccc1	nt	nt	-9.1	nt	nt	nt
O=C(O)c1ccc2nc(-c3ccco3)c(-c3ccco3)nc2c1	8.5	45.9	-8.5	nt	51.8*	i
O=[N+]([O-])c1ccc2nc(SCc3cn4cc(Cl)ccc4n3)[nH]c2c1	0.1	5.0	-4.5	0.6	1.1	nt
CCN(C(=O)COC(=O)C1=COCCO1)c1c(N)n(Cc2ccccc2)c(=O)[nH]c1=O	nt	nt	-4.0	nt	nt	nt
Cc1cc(C)c(C(N)=O)c(SCC(=O)c2cc(C)n(-c3cc(C)on3)c2C)n1	nt	nt	-2.3	nt	nt	nt
COc1ccc([N+](=O)[O-])cc1NC(=O)CSc1nncn1-c1ccccc1	2.5	1.3	-4.0	3.1	10.2	nt
O=c1[nH]c2ccc(N=Cc3c(O)ccc4cc(Br)ccc34)cc2[nH]1	26.1	-9.2	-2.4	?	62.7*	+
Cc1cccn2c(=O)c3cc(C(=O)O)n(C)c3nc12	28.5	11.8	-8.1	-1.1	51.6*	i
Cn1cccc1/C=C1\SC(=Nc2cccc(O)c2)NC1=O	6.7	1.4	-3.4	5.8	84.7*	+
Cc1[nH]nc2c1C(c1c[nH]c3ccccc13)C(C#N)=C(N)O2 (stereo unspecified)	-1.5	-2.8	-4.5	5.9	41.9	nt
SMILES	Runt-SMMHC FRET	Runt-CBFb FRET	CaV13 FRET inh	RanGTP-Imp inh	Hck-Nef inh	Hck Nef conf
Cc1ccc(C(=O)NC(=S)Nc2ccc(-c3ccc(CO)o3)cc2)cc1	14.6	11.2	-5.0	?	61.0*	i
O=C1CSC(=S)N1/N=C/c1ccc(Cl)c([N+](=O)[O-])c1	-6.0	12.2	nt	7.1	80.2*	+
CCOc1cc(C2c3c(oc4ccccc4c3=O)C(=O)N2c2nccs2)ccc1O (stereo unspecified)	1.8	0.1	-15.1	-1.7	84.5*	i
COc1ccc(OC)c(-c2c3cc(O)c(=O)cc-3oc3cc(O)c(O)cc23)c1	i	-282.9	nt	nt	54.4*	i
O=C(NCc1nc2ncc(Br)cc2[nH]1)c1ccccc1	-4.2	-1.5	-9.0	3.4	0.5	nt
C=CCN1CCN(C(=O)c2ccc3c(c2)OCO3)CC1	nt	nt	nt	1.0	nt	nt
Cc1cc(CNC(=O)COc2ccccc2)c2ccccc2n1	-1.4	1.8	0.9	1.4	18.7	nt
CCc1cc(-c2[nH]ncc2-c2ccc3c(c2)OCO3)c(O)cc1O	-6.5	0.7	-5.7	9.4	65.0*	+
CC(=O)N(c1ccc2oc(=O)sc2c1)S(=O)(=O)c1ccc(C(=O)O)cc1	nt	nt	-2.3	1.1	nt	nt
Cc1c(NC(=S)NC(=O)c2ccc(-c3ccc(Cl)cc3)o2)cccc1C(=O)O	3.9	3.3	-4.4	1.7	22.1	nt
O=C(OCc1nc2ccsc2c(=O)[nH]1)c1ccc(Cl)nc1	nt	nt	-7.1	0.5	nt	nt
CN1CCN(C2=C(Cl)C(=O)N(c3ccc(Cl)c(Cl)c3)C2=O)CC1	23.4	11.9	nt	-3.9	-3.0	nt
CN1CCc2c(sc(NC(=O)C3CCN(S(=O)(=O)c4cccs4)CC3)c2C(N)=O)C1	nt	nt	25.6	131.5*	nt	nt
O=C(CN1CC[n+]2c(-c3cccs3)csc21)c1ccc(-c2ccccc2)cc1	-3.6	2.8	-1.8	0.7	142.9*	+
CCOC(=O)c1c(C)[nH]c(C(=O)OCC(=O)N2CCc3ccccc32)c1C	2.7	-6.7	nt	-2.2	92.5*	i
N=C1/C(=C\c2ccc(-c3ccc(C(=O)O)cc3)o2)C(=O)N=C2SC=C(c3ccccc3)N12	-50.0	-12.6	-3.0	-4.8	103.0*	nt
CC1CC(C)CN(C(=O)COC(=O)C2CCN(S(=O)(=O)c3ccc4c(c3)OCCO4)CC2)C1 (stereo unspecified)	nt	nt	-2.2	4.3	nt	nt
Cc1ccc2occ(/C=N/O)c(=O)c2c1	-59.6	-2.2	-4.8	2.4	23.9	nt
CC(=O)c1sc2nc(CSc3nnnn3-c3ccccc3)[nH]c(=O)c2c1C	-42.6	-10.7	-11.2	0.8	52.6*	+
Cn1c2ccccc2c(=O)c2cc(C#CC3(O)CCCCC3)ccc21	nt	nt	20.5	168.9*	nt	nt
CC1=C(C(=O)OCC2CCCO2)C(c2ccc(C)cc2)C2=C(CCCC2=O)N1 (stereo unspecified)	18.4	5.4	-11.1	1.8	63.2*	i
CCN1CCN(Cc2ccc(NC(=O)c3ccc(C)c(NC(=O)c4nccnc4N)c3)cc2C(F)(F)F)CC1	-2.8	3.1	-10.8	-1.8	55.6*	i
CCCCN(CCCC)C1=Nc2ccccc2N/C1=C(/C#N)C(=O)OCC	-52.4	-22.9	nt	0.5	-0.8	nt

Source: PubChem
